PAX8 reporter – inhibitors of PAX8 transcriptional activity in RMG-I cells; inhibition, % at 12.6 µM; RMG-I TPO-luciferase reporter, SteadyGlo, 24 h; 1.2% of 360,000 active; AID 652154;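 active = mean replicate inhibition at least 60% with every replicate also reaching 60%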;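 note: luciferase light reporting Pax8 driven TPO promoter activity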
CDK5 inh – CDK5/p35 (human) kinase inhibition; Q00535+Q15078; Recombinant CDK5/p35, ADP-Glo luminescence, 60 min; inhibition, % at 10 µM; 0.01% of 330,000 active; AID 488839;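 active = highest replicate inhibition of at least 50% and at least 75% of replicates reaching 50%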
Cneo AK release – Cryptococcus neoformans lysis via adenylate kinase release; C. neoformans lysis, adenylate kinase release luminescence, 4 h; normalised: neutral wells 0, clomiphene wells 100; AID 651654; 0.2% of 360,000 active; lysis activity, % at 15 µM;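 active = mean lysis activity across replicates of at least 80%, whatever share of replicates individually reach that level; inactive = mean lysis activity below 80%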
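Assay system: log-phase C. neoformans yeast / Quantity: yeast cell density of 5 × 10^6 cells/mL / Medium: fresh YPD growth medium / Compound: single dose / Timing: static 4 h at 37 °C with compound, 1 h detection / Measured by: adenylate kinase release luminescence / Read-out: lysis from increased AK signal / Benchmarks: Clomiphene as positive lysis control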
dFosB activator – mouse delta FosB homodimer activation | P13346 | purified delta FosB, TAMRA-CDK5 oligo fluorescence polarization; percent of positive-control signal above neutral wells | activation, % at 25 µM | 0.99% of 340,000 active | AID 493131;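 active = mean activation above about 17%, with every replicate also reaching it, limit read from the data, passing the limit was not always enough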
Target sequence (P13346 whole entry, looked up): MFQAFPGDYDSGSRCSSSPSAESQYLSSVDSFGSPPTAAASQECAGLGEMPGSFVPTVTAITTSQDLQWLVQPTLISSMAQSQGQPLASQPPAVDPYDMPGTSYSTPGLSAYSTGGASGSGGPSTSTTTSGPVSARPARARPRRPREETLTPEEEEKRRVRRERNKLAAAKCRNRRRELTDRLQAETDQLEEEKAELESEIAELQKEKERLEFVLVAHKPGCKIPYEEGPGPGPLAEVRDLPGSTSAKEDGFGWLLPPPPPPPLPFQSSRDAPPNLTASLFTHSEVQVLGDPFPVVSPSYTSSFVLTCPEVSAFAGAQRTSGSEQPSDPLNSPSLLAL
GSIS activator – GLuc luminescence reporter in INS-1E cells, primary screen for activators of glucose-dependent secretion of insulin; 0.61% of 370,000 active; INS-1E GLuc reporter insulin secretion, 2-3 h; activation, % at 16.6 µM;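 active = lowest replicate activation of at least 40%, so every replicate reaches that level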
HIV Env fusion – blocks HIV Env-driven cell-cell fusion; HeLa-JRFL Env/CEM21 cell fusion, luciferase; inhibition, % at 12.3 µM; 1.1% of 360,000 active; AID 651610;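 active = mean replicate inhibition score of at least 50 and every replicate individually at or above 50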
Of the large screens only hits and unclear results are named; the others gave an inactive call. Rows were chosen to be rich in hits. Some 2.9% of all compounds tested hit in one or more screens of this group.

COc1cccc(CN2CC3(C2)[C@H](c2ccccc2)[C@H](CO)N3C(=O)Cc2ccccc2)c1	none (no result: CDK5 inh, Cneo AK release, dFosB activator, HIV Env fusion)
Cc1[nH]c2ccccc2c1CCNCc1cccnc1	GSIS activator 48.3 (no result: CDK5 inh)
NC(Cc1ccc(F)cc1)c1csc(Nc2ncccn2)n1 (stereo not drawn)	PAX8 reporter 74.0 (no result: CDK5 inh, dFosB activator)
COC(=O)[C@@H]1[C@@H](CO)[C@@H]2Cn3c(cccc3=O)[C@H]1N2C(=O)C1CCCC1	none (no result: PAX8 reporter, CDK5 inh, dFosB activator, HIV Env fusion)
COC(=O)[C@@H]1[C@@H](CO)[C@@H]2Cn3c(ccc(-c4cccc(OC)c4)c3=O)[C@H]1N2C(=O)c1cnccn1	none (no result: CDK5 inh, dFosB activator, HIV Env fusion)
COc1ccc(CN2CCN(Cc3ccccc3F)CC2)cc1	GSIS activator 43.5
C=CCN1[C@@H]2CN(C(=O)NC(C)C)C[C@H]1C2c1ccccc1 (stereo partly drawn)	none (no result: PAX8 reporter, CDK5 inh, Cneo AK release, dFosB activator, HIV Env fusion)
CN(C)C1C(=O)C(C(N)=O)=C(O)C2(O)C(=O)C3=C(O)c4c(O)cccc4C(C)(O)C3C(O)C12 (stereo not drawn)	HIV Env fusion 63.2
O=C(Nc1ccncc1)c1cccn(Cc2ccccc2)c1=O	HIV Env fusion 56.0 (no result: Cneo AK release)
COC(=O)[C@H]1[C@H](CO)[C@H]2Cn3c(ccc(-c4ccccc4)c3=O)[C@@H]1N2C(=O)c1ccccc1F	none (no result: PAX8 reporter, CDK5 inh, dFosB activator, HIV Env fusion)
CC(C)(O)/C=C/C(=O)C(C)(O)C1C(O)CC2(C)C3CC=C4C(C=C(O)C(=O)C4(C)C)C3(C)C(=O)CC12C (stereo not drawn)	PAX8 reporter 91.4, HIV Env fusion 80.9 (no result: Cneo AK release)
CN1C2CN(CC(F)(F)F)CC1C2c1ccc(Br)cc1 (stereo not drawn)	none (no result: PAX8 reporter, CDK5 inh, Cneo AK release, dFosB activator, HIV Env fusion)
CCOc1cc2c(cc1OCC)-n1cccc1C(c1ccc(F)cc1)NC2 (stereo not drawn)	none
COC(=O)[C@H]1[C@H](CO)[C@H]2Cn3c(ccc(C4=CCCCC4)c3=O)[C@@H]1N2CC1CCCCC1	none (no result: PAX8 reporter, CDK5 inh, Cneo AK release, dFosB activator, HIV Env fusion)
CC1=C2C[C@H]3[C@@H](CC=C4C[C@@H](O)CC[C@@]43C)[C@@H]2CC[C@]12O[C@@H]1C[C@H](C)CN[C@@H]1C2C (stereo partly drawn)	none (no result: CDK5 inh, dFosB activator, GSIS activator)
CCN(CC)C(=O)c1ccc(NC(=O)c2cccc(C(F)(F)F)c2)cc1	none
CCN(CCCl)c1cc(CN(C)C)cc(NC(=O)c2ccc(C(=O)Nc3cc(CN(C)C)cc(N(CC)CCCl)c3)cc2)c1	PAX8 reporter 108.2, dFosB activator 38.1, HIV Env fusion 88.7 (no result: Cneo AK release)
CC(=O)OC(C)(C)/C=C/C(=O)[C@](C)(O)C1[C@H](O)C[C@@]2(C)C3CC=C4C(C[C@H](O)C(=O)C4(C)C)[C@]3(C)C(=O)C[C@]12C (stereo partly drawn)	none (no result: PAX8 reporter, GSIS activator, HIV Env fusion)
COC1CC2C=C(C)C=CC=CC(=O)NC(c3ccccc3)CC=CCCC(O)CC(=O)C2=C1O (stereo not drawn)	PAX8 reporter 116.2, HIV Env fusion 91.8 (no result: CDK5 inh, Cneo AK release, dFosB activator, GSIS activator)
C[C@H]1CC[C@@H]2[C@@H](C)[C@H]3[C@H](C[C@H]4[C@@H]5CC=C6C[C@@H](O[C@@H]7O[C@H](CO)[C@H](O)[C@H](O[C@@H]8O[C@H](CO)[C@@H](O)[C@H](O)[C@H]8O)[C@H]7O[C@@H]7O[C@@H](C)[C@H](O)[C@@H](O)[C@H]7O)CC[C@]6(C)[C@H]5CC[C@]34C)N2C1	GSIS activator 49.5 (no result: PAX8 reporter, HIV Env fusion)
O=C(O)[C@H]1[C@H](CO)[C@H]2Cn3c(ccc(C4=CCCC4)c3=O)[C@@H]1N2C(=O)Cc1ccccn1	none (no result: PAX8 reporter, CDK5 inh, dFosB activator, HIV Env fusion)
O=C(Cc1ccccn1)N1CCCCN2[C@H](CO)[C@H](c3ccc(-c4ccccc4)cc3)[C@@H]2C1	none (no result: CDK5 inh, dFosB activator, HIV Env fusion)
C/C=C/c1ccc(C2[C@@H]3CN(C(=O)CN(C)C)C[C@H]2N3)cc1 (stereo partly drawn)	none (no result: CDK5 inh, Cneo AK release, dFosB activator, HIV Env fusion)
Cc1ccc(S(=O)(=O)CC(C)(O)C(=O)Nc2cccc(C(F)(F)F)c2)cc1 (stereo not drawn)	HIV Env fusion 67.7 (no result: PAX8 reporter, GSIS activator)
CCOc1cc2c(cc1OCC)-n1cccc1C(c1ccc(C(C)C)cc1)NC2 (stereo not drawn)	dFosB activator 23.9
O=C(Cc1ccccc1)N1CC2(C1)[C@H](c1ccccc1)[C@@H](CO)N2Cc1cccc(F)c1	none (no result: CDK5 inh, Cneo AK release, dFosB activator, HIV Env fusion)
O=C1NC(=O)C2(Cc3ccccc3N3CCCC32)C(=O)N1 (stereo not drawn)	HIV Env fusion 61.3 (no result: PAX8 reporter)
